Where “and” joins values, the source holds several entries; their conditions need not be identical. Identical values can stand only once.
Test system: Fibroblast
Assay: Multiplex assay against human fibroblast
Assay type: toxicity, cell-based
Procedure, shortened: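 Phenotypes for tubulin, mitochondrial mass and membrane permeability are expressed as per cents of healthy-nucleus cells. Cells were stained live at seeding with Hoechst33342, BioTracker Green Microtubule Cytoskeleton Dye, MitoTracker Red and Annexin V Alexa Fluor 680, then imaged after compound addition on a CQ1 microscope at 37°C and 5% CO2. Machine-learning gating in CellPathfinder separated Hoechst high-intensity objects from normal cells, divided normal cells by nuclear state (healthy, pyknosed, fragmented) and divided pyknosed cells into mitotic or apoptotic.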

[1] = 12 h, 1 µM, compound concentration 1 uM
[2] = 12 h, 10 µM, compound concentration 10 uM
[3] = 24 h, 1 µM, compound concentration 1 uM
[4] = 24 h, 10 µM, compound concentration 10 uM
[5] = 48 h, 1 µM, compound concentration 1 uM
[6] = 48 h, 10 µM, compound concentration 10 uM

COc1ccc2c(c1OCc1ccccc1)C[C@@H](C(=O)O)N(C(=O)C(c1ccccc1)c1ccccc1)C2 [OLODANRIGAN]
Population Apoptotic (%) [1]: 46% and 38% | Population Fragmented Nuclei (%) [1]: 17% and 21% | Population Healthy Nuclei (%) [1]: 63% and 50% | Population Hoechst High Intensity Objects (%) [1]: 7% and 1% | Population Membrane Permeable-Phenotype (%) [1]: 1% and 9% | Population Mitochondria Different-Phenotype (%) [1]: 2% and 5% | Population Mitotic Cells (%) [1]: 53% and 61% | Population Normal (%) [1]: 92% and 98% | Population Pyknosed Nuclei (%) [1]: 19% and 27% | Population Tubulin-Different-Phenotype (%) [1]: 29% and 57% | Total Cell Count [1]: 157 and 154 | Population Apoptotic (%) [2]: 31% and 34% | Population Fragmented Nuclei (%) [2]: 11% and 18% | Population Healthy Nuclei (%) [2]: 65% and 54% | Population Hoechst High Intensity Objects (%) [2]: 0% and 5% | Population Membrane Permeable-Phenotype (%) [2]: 1% and 6% | Population Mitochondria Different-Phenotype (%) [2]: 7% | Population Mitotic Cells (%) [2]: 68% and 65% | Population Normal (%) [2]: 99% and 94% | Population Pyknosed Nuclei (%) [2]: 23% and 26% | Population Tubulin-Different-Phenotype (%) [2]: 28% and 46% | Total Cell Count [2]: 140 and 162 | Population Apoptotic (%) [3]: 65% and 38% | Population Fragmented Nuclei (%) [3]: 18% and 21% | Population Healthy Nuclei (%) [3]: 66% and 53% | Population Hoechst High Intensity Objects (%) [3]: 6% and 2% | Population Membrane Permeable-Phenotype (%) [3]: 0% and 9% | Population Mitochondria Different-Phenotype (%) [3]: 1% and 7% | Population Mitotic Cells (%) [3]: 34% and 61% | Population Normal (%) [3]: 93% and 97% | Population Pyknosed Nuclei (%) [3]: 15% and 25% | Population Tubulin-Different-Phenotype (%) [3]: 26% and 46% | Total Cell Count [3]: 159 and 146 | Population Apoptotic (%) [4]: 53% and 58% | Population Fragmented Nuclei (%) [4]: 10% and 17% | Population Healthy Nuclei (%) [4]: 68% and 62% | Population Hoechst High Intensity Objects (%) [4]: 2% and 3% | Population Membrane Permeable-Phenotype (%) [4]: 1% and 4% | Population Mitochondria Different-Phenotype (%) [4]: 3% and 4% | Population Mitotic Cells (%) [4]: 46% and 41% | Population Normal (%) [4]: 97% and 96% | Population Pyknosed Nuclei (%) [4]: 21% and 19% | Population Tubulin-Different-Phenotype (%) [4]: 21% and 50% | Total Cell Count [4]: 136 and 153 | Population Apoptotic (%) [5]: 42% and 41% | Population Fragmented Nuclei (%) [5]: 27% and 31% | Population Healthy Nuclei (%) [5]: 58% and 52% | Population Hoechst High Intensity Objects (%) [5]: 3% and 1% | Population Membrane Permeable-Phenotype (%) [5]: 0% and 1% | Population Mitochondria Different-Phenotype (%) [5]: 2% and 4% | Population Mitotic Cells (%) [5]: 57% and 58% | Population Normal (%) [5]: 96% and 98% | Population Pyknosed Nuclei (%) [5]: 14% and 15% | Population Tubulin-Different-Phenotype (%) [5]: 20% and 40% | Total Cell Count [5]: 154 and 156 | Population Apoptotic (%) [6]: 57% and 61% | Population Fragmented Nuclei (%) [6]: 15% and 29% | Population Healthy Nuclei (%) [6]: 69% and 58% | Population Hoechst High Intensity Objects (%) [6]: 5% and 7% | Population Membrane Permeable-Phenotype (%) [6]: 1% and 3% | Population Mitochondria Different-Phenotype (%) [6]: 5% | Population Mitotic Cells (%) [6]: 42% and 38% | Population Normal (%) [6]: 94% and 92% | Population Pyknosed Nuclei (%) [6]: 15% and 12% | Population Tubulin-Different-Phenotype (%) [6]: 27% and 45% | Total Cell Count [6]: 146 and 163

O=c1nc2[nH]c3ccccc3nc-2c(=O)[nH]1 [ALLOXAZINE]
Population Apoptotic (%) [1]: 56% and 37% | Population Fragmented Nuclei (%) [1]: 16% and 26% | Population Healthy Nuclei (%) [1]: 67% and 50% | Population Hoechst High Intensity Objects (%) [1]: 5% and 3% | Population Membrane Permeable-Phenotype (%) [1]: 0% and 6% | Population Mitochondria Different-Phenotype (%) [1]: 2% and 3% | Population Mitotic Cells (%) [1]: 43% and 62% | Population Normal (%) [1]: 94% and 96% | Population Pyknosed Nuclei (%) [1]: 16% and 23% | Population Tubulin-Different-Phenotype (%) [1]: 23% and 33% | Total Cell Count [1]: 193 and 131 | Population Apoptotic (%) [2]: 33% and 41% | Population Fragmented Nuclei (%) [2]: 23% and 41% | Population Healthy Nuclei (%) [2]: 60% and 38% | Population Hoechst High Intensity Objects (%) [2]: 4% and 1% | Population Membrane Permeable-Phenotype (%) [2]: 3% | Population Mitochondria Different-Phenotype (%) [2]: 5% and 15% | Population Mitotic Cells (%) [2]: 66% and 58% | Population Normal (%) [2]: 95% and 98% | Population Pyknosed Nuclei (%) [2]: 15% and 20% | Population Tubulin-Different-Phenotype (%) [2]: 23% and 57% | Total Cell Count [2]: 158 and 86 | Population Apoptotic (%) [3]: 52% and 36% | Population Fragmented Nuclei (%) [3]: 17% and 31% | Population Healthy Nuclei (%) [3]: 69% and 41% | Population Hoechst High Intensity Objects (%) [3]: 3% and 4% | Population Membrane Permeable-Phenotype (%) [3]: 0% and 2% | Population Mitochondria Different-Phenotype (%) [3]: 2% and 0% | Population Mitotic Cells (%) [3]: 47% and 63% | Population Normal (%) [3]: 96% and 95% | Population Pyknosed Nuclei (%) [3]: 12% and 27% | Population Tubulin-Different-Phenotype (%) [3]: 21% and 31% | Total Cell Count [3]: 190 and 114 | Population Apoptotic (%) [4]: 47% and 64% | Population Fragmented Nuclei (%) [4]: 19% and 45% | Population Healthy Nuclei (%) [4]: 64% and 32% | Population Hoechst High Intensity Objects (%) [4]: 3% | Population Membrane Permeable-Phenotype (%) [4]: 0% | Population Mitochondria Different-Phenotype (%) [4]: 2% and 7% | Population Mitotic Cells (%) [4]: 52% and 35% | Population Normal (%) [4]: 96% | Population Pyknosed Nuclei (%) [4]: 15% and 21% | Population Tubulin-Different-Phenotype (%) [4]: 22% and 50% | Total Cell Count [4]: 153 and 82 | Population Apoptotic (%) [5]: 71% and 39% | Population Fragmented Nuclei (%) [5]: 14% and 30% | Population Healthy Nuclei (%) [5]: 72% and 48% | Population Hoechst High Intensity Objects (%) [5]: 9% and 3% | Population Membrane Permeable-Phenotype (%) [5]: 0% and 9% | Population Mitochondria Different-Phenotype (%) [5]: 1% | Population Mitotic Cells (%) [5]: 28% and 60% | Population Normal (%) [5]: 90% and 96% | Population Pyknosed Nuclei (%) [5]: 13% and 20% | Population Tubulin-Different-Phenotype (%) [5]: 23% and 56% | Total Cell Count [5]: 178 and 114 | Population Apoptotic (%) [6]: 55% and 45% | Population Fragmented Nuclei (%) [6]: 26% and 49% | Population Healthy Nuclei (%) [6]: 61% and 36% | Population Hoechst High Intensity Objects (%) [6]: 6% and 2% | Population Membrane Permeable-Phenotype (%) [6]: 2% and 3% | Population Mitotic Cells (%) [6]: 44% and 54% | Population Normal (%) [6]: 93% and 97% | Population Pyknosed Nuclei (%) [6]: 11% and 13% | Population Tubulin-Different-Phenotype (%) [6]: 29% and 51% | Total Cell Count [6]: 164 and 81

Source: ChEMBL document CHEMBL5724801, “EUbOPEN Chemogenomics Library - Multiplex” (2024)
